Molecules are shown by their SMILES.

Experiment [1] has as its target T1, Serine/threonine-protein kinase Nek1 (Homo sapiens) (UniProt Q96PY6).
T1 sequence (whole entry): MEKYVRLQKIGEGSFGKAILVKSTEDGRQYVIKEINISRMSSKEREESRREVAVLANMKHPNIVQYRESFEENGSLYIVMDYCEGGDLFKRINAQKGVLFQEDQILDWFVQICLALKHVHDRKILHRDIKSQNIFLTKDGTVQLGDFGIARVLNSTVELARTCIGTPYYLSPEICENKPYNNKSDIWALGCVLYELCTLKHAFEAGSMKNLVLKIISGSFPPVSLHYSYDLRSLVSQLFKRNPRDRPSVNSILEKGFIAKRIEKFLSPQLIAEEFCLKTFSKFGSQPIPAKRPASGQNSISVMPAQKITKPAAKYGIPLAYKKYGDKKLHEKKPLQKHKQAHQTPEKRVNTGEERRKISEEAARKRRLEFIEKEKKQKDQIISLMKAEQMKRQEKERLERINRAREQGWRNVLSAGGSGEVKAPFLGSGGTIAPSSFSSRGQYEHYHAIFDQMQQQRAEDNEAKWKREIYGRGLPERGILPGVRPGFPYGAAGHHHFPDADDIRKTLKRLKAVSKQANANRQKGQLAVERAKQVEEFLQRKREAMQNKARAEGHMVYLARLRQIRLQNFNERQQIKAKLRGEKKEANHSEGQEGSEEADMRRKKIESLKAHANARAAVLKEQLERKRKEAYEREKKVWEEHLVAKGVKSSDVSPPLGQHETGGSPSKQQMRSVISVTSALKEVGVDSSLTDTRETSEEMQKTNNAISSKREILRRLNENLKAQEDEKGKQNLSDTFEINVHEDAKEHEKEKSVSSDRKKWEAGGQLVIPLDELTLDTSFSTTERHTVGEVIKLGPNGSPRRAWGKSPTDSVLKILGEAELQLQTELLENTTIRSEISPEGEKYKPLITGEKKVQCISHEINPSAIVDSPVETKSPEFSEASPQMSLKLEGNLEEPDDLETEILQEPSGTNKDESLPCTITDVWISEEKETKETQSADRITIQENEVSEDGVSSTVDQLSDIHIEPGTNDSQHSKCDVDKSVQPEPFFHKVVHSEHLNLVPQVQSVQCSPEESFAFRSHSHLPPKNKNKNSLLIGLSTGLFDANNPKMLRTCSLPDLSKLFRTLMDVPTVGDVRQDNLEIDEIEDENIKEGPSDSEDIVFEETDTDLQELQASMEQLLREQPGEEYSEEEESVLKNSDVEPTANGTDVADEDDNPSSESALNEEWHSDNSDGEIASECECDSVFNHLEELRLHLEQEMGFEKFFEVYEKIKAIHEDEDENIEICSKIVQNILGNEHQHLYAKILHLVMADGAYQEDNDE
As to the kind of experiment: Inhibition of human recombinant NEK1 at 40 nM in presence of ATP by radiometric assay relative to control.

For experiment [2], the target named is 5'-AMP-activated protein kinase catalytic subunit alpha-1 (Homo sapiens) (UniProt Q13131). The experiment can be described thus: Inhibition of human recombinant AMPKa1 at 40 nM in presence of ATP by radiometric assay relative to control. A digest of the protocol: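 Panel of 327 recombinant human kinases, each assayed in vitro by radiometric activity assay in duplicate at a single inhibitor concentration per compound, chosen with reference to its ULK1 inhibition. Activity remaining was expressed as percent of vehicle control, and percent inhibition was calculated as 100 minus percent activity remaining.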
5'-AMP-activated protein kinase catalytic subunit alpha-1 (Homo sapiens), sequence (Q13131 whole entry, looked up): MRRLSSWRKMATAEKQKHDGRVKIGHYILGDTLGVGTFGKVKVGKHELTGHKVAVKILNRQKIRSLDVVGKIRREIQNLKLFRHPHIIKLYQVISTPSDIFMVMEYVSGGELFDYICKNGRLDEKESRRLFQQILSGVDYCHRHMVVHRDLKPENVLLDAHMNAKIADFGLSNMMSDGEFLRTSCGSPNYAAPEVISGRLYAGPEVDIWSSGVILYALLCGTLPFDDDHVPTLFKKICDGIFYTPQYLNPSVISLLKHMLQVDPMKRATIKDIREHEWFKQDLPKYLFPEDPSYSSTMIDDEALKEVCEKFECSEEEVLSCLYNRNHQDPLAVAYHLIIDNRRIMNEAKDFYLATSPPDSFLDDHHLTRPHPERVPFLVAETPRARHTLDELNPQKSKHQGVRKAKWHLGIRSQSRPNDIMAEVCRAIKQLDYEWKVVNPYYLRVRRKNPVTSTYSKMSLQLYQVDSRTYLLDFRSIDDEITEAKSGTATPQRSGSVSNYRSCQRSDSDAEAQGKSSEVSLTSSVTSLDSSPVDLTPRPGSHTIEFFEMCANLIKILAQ

For experiment [3], the target named is Tyrosine-protein kinase Blk (Homo sapiens) (UniProt P51451). The experiment can be described thus: Inhibition of human recombinant BLK at 15 nM in presence of ATP by radiometric assay relative to control. Put shortly: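 Part of a radiometric in vitro activity panel of 327 recombinant human kinases. Each kinase was tested in duplicate at one inhibitor concentration. Activity remaining was expressed as a percentage of the vehicle control, and percent inhibition was taken as 100 minus that value.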
Tyrosine-protein kinase Blk (Homo sapiens), sequence (P51451 2-505 limits assumed): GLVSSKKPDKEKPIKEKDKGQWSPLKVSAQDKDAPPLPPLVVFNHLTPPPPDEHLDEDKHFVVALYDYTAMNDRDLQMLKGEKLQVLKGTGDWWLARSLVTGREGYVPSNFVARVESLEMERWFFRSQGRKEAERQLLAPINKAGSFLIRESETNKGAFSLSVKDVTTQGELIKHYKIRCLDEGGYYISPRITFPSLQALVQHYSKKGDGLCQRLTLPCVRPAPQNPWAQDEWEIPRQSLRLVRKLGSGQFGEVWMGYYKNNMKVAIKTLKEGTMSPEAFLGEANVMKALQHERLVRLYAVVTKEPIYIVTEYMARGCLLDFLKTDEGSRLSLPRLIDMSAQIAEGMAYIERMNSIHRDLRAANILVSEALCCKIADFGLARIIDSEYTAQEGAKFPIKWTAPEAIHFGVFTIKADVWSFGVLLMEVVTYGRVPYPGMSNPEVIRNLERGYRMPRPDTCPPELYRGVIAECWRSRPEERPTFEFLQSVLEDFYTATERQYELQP

Experiment [4] concerns the target T2, Inhibitor of nuclear factor kappa-B kinase subunit beta (Homo sapiens) (UniProt O14920).
T2 sequence (whole entry): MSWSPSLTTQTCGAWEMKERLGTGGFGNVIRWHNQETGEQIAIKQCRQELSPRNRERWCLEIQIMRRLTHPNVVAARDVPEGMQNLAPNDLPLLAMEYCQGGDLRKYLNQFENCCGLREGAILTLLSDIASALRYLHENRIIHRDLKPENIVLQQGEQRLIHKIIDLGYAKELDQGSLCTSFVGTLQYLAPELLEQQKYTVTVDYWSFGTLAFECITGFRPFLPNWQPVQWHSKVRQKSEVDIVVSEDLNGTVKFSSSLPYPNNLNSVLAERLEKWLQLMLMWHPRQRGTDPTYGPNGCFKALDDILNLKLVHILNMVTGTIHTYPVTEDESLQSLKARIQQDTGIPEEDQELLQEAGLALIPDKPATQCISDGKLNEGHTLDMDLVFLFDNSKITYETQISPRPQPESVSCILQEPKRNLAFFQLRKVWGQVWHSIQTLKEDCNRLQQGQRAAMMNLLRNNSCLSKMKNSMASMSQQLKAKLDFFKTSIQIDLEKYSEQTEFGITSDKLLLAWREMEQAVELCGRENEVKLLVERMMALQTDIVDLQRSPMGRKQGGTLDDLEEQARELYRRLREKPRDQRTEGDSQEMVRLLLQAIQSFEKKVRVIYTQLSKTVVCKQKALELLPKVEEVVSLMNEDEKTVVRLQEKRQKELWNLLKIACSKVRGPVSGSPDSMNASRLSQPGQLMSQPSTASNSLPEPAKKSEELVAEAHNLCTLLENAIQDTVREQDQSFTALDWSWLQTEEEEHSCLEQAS
The experiment can be described thus: Inhibition of human recombinant IKKb at 15 nM related to control ULK1.

Experiment [5] deals with G protein-coupled receptor kinase 6 (Homo sapiens) (UniProt P43250). As to the kind of experiment: Inhibition of human recombinant GPRK6 at 15 nM related to control ULK1.
G protein-coupled receptor kinase 6 (Homo sapiens), sequence (P43250 whole entry, looked up): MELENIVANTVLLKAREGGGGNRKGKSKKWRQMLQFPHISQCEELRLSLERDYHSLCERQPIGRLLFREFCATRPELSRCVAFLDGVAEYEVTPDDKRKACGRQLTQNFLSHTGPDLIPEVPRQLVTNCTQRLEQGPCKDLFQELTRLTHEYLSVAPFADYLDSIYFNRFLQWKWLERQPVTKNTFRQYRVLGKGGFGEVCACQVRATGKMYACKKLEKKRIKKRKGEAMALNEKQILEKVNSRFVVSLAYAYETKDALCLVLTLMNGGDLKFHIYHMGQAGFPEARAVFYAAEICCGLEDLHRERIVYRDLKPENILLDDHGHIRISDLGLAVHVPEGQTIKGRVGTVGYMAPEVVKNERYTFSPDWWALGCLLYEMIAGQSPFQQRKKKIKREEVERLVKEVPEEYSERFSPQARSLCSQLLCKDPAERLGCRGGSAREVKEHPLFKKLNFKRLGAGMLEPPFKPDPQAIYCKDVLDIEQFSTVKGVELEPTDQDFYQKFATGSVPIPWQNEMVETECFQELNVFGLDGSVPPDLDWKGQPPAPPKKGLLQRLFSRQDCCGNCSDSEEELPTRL
Experiment [6] addresses Cyclin-dependent kinase 9 (Homo sapiens) (UniProt P50750). The experiment can be described thus: Inhibition of human recombinant CDK9 at 15 nM related to control ULK1.

Cyclin-dependent kinase 9 (Homo sapiens), sequence (P50750 whole entry): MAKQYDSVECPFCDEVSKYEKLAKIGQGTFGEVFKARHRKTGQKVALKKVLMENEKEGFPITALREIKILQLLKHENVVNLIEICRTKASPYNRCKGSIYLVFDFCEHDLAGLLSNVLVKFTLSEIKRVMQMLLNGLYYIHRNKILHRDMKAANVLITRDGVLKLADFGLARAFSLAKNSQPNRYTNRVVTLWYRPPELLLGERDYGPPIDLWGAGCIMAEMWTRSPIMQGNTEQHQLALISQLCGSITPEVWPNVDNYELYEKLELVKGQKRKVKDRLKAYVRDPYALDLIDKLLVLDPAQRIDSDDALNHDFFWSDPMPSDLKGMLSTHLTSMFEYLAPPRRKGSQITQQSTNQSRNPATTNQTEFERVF

Usually inhibition stands for the percentage by which the read-out fell short of the control. Turning to `O=C(N[C@@H](C1CC1)C(F)(F)F)c1cc(-c2cnn3cc(-c4ccc(F)cc4)cnc23)cs1`, the inhibition in experiment [1] is 0%; in experiment [2], 8%.

As for `CC(C)[C@H](NC(=O)c1cc(-c2cnn3cc(-c4ccc(OCCN5CCCCC5)cc4)cnc23)cs1)C(F)(F)F`, the inhibition in experiment [3] worked out at 10%. For the same molecule, the fold change (FC) in experiment [4], in experiment [5] and in experiment [6] was 0 each time.
